Only some compounds are listed: those with a hit (about 0.62% of all), similar ones and a draw of the others.
AP complement – alternative pathway complement inhibition, orthogonal assay | inhibition, % at 5 µM | AID 1235 | Human serum alternative complement pathway, LPS-coated ELISA, C3 deposition; tested in compound mixtures | 0.08% of 62,000 active;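 active means inhibition above 30% in each of the two pooled mixtures holding the compound, so the lower value exceeds 30%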;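 further: 0% = serum in Mg-EGTA without compound and 100% = EDTA serum blank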
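Test system – human serum alternative complement pathway, C3 deposition on LPS-coated wells · Buffer or medium – diluted human serum in Mg2+-EGTA GVB++ · Compound dosing – 5 µM each compound, pools of ten, 50 µM per pool · Schedule – 1 h serum-compound exposure at 37 °C · Measured by – Anti-C3 ELISA, OD 450 nm · Read-out basis – percent inhibition of C3 deposition onto LPS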
HePTP inh – human HePTP phosphatase inhibition | P35236 | recombinant HePTP phosphatase activity, OD absorbance | inhibition, % at 20 µM | 0.64% of 110,000 active | AID 521; in the data active means inhibition above about 50%;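 further: plate controls were vehicle for no effect and reference inhibitor for full effect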
Target sequence (P35236 whole entry, looked up): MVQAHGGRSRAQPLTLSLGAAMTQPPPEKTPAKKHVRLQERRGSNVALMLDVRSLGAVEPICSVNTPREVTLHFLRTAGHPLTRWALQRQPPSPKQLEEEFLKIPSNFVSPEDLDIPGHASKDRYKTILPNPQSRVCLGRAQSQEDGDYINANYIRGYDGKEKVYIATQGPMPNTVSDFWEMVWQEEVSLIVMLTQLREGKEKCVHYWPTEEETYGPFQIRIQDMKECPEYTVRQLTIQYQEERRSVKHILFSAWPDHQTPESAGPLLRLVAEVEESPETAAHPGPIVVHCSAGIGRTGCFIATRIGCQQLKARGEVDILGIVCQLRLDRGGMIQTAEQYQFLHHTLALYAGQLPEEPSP
A340 absorber – absorbance at 340 nm. fold change at 10 µM. compound absorbance at 340 nm, fold over control. 65,000 tested, under 10 active. AID 708;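 active means at 10 µM dose, initial 340 nm absorbance at least 2 fold that of control wells; inactive means change under 2 fold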;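 further: initial absorbance extrapolated from kinetic A340 decline of NADH oxidation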
Starred values were filed as active, the others as inactive; . = not tested or not shown.

SMILES	AP complement	HePTP inh	A340 absorber
Cc1ccc(C2SCC(=O)N2c2ccc(Cl)c(Cl)c2)cc1 (stereo unspecified)	.	4.6	.
Cc1ccc2nc(-c3ccc(C)c(NC(=S)NC(=O)c4ccccc4Cl)c3)oc2c1	.	-8.9	.
O=C(O)CCN1C(=O)/C(=C\C(Cl)=C/c2ccc([N+](=O)[O-])cc2)SC1=S	.	102.4*	.
Cc1cc(Cl)ccc1OCC(=O)Nc1ccccc1[N+](=O)[O-]	.	-8.5	.
CC1=NN(c2ccc(Cl)c(C(=O)O)c2)C(=O)/C1=C\c1ccco1	.	73.1*	.
COc1ccc(CC2S/C(=N\N=C\c3cccs3)NC2=O)cc1 (stereo unspecified)	.	1.0	.
COC(=O)c1cc(C(=O)NC2CCSC2=O)cc([N+](=O)[O-])c1 (stereo unspecified)	.	102.2*	.
CC(CNC(c1ccccc1)c1ccccc1)(NS(=O)(=O)c1ccccc1)c1ccccc1 (stereo unspecified)	.	6.7	.
CC1=C/C(=N\N=C2\NC(=O)C(CC(=O)Nc3ccc(C(=O)O)cc3)S2)CC(C)(C)C1 (stereo unspecified)	.	103.2*	.
C/C(=N\NC(=O)C1(C)CC1(Br)Br)c1ccc(Cl)s1 (stereo unspecified)	.	-6.6	.
CCCCNCCCCCOc1cccc(C)c1C	.	3.0	.
O=C(CSc1nc2ccc(N3C(=O)c4ccccc4C3=O)cc2s1)Nc1cccc([N+](=O)[O-])c1	.	79.6*	.
CCOC(=O)C(=CC1=C/C(=C/N(C)C)C(=O)O1)C(=O)OCC	.	80.9*	.
CN(/C=C/C=C1\CC/C(=C\C=C\N(C)c2ccccc2)C1=O)c1ccccc1	.	97.6*	.
CCOC(=O)c1ccc(NC(=O)CN(c2ccc(F)cc2)S(=O)(=O)c2ccccc2)cc1	.	-5.2	.
CCCC(=Nc1ccc(OC)cc1)C1=C(O)CC(C)(C)CC1=O	.	-11.8	.
CC(=O)NC1=NC(=O)/C(=C\c2ccc(-c3ccccc3C(=O)O)o2)S1	.	51.0*	.
C=CCN1C(=O)/C(=C\c2cn(Cc3ccc([N+](=O)[O-])cc3)c3ccccc23)C(=O)NC1=S	.	15.9	.
Cc1ccc(OCC(=O)N(C)c2ccccc2)c(C)c1	.	4.6	.
COC(=O)CCC(=O)NNc1ccc([N+](=O)[O-])cc1	.	59.8*	.
COCCOC(=O)C1=C(C)NC(=O)NC1c1ccc(Br)cc1 (stereo unspecified)	.	-5.2	.
Cc1cc(C)c2[nH]c(O)c(N=NC(N)=S)c2c1	.	-15.1	.
Cn1c(O)c(C(N)=NC(=O)c2ccccc2)c(=O)n(C)c1=O	.	7.1	.
O=c1cc(O)nc(SCc2ccccc2)[nH]1	6.6	15.0	1.04
O=C(O)CCCCCN1C(=O)C(=O)/C(=C(/O)c2ccc([N+](=O)[O-])cc2)C1c1ccc2c(c1)OCO2 (stereo unspecified)	.	104.2*	.
SMILES	AP complement	HePTP inh	A340 absorber
CC(=O)NC1=NC(=O)/C(=C\c2ccc(C)o2)S1	.	2.7	.
Nc1c2c3c(c(Cl)ccc3[nH]c1=O)C(=O)c1ccccc1-2	.	103.2*	.
O=C1NC(=O)N(c2cccc(F)c2)C(=O)/C1=C/c1ccc(I)o1	.	53.0*	.
O=C1C(Cl)=C(N2CCCCC2)C(=O)C(Cl)=C1/C=C/N1CCCCC1	.	102.1*	.
CCOC(=O)C(=Cc1cc(OC)c(OC)cc1Br)C(=O)OCC	.	3.3	.
Cc1cc2nc3s/c(=C\c4ccc(-c5ccc(Cl)c([N+](=O)[O-])c5)o4)c(=O)n3c2cc1C	.	10.7	.
COc1ccccc1N1C(=O)C(=Cc2cccn2C)C(=O)NC1=S	.	102.2*	.
O=C(O)CCCCCN1C(=O)C(=O)/C(=C(/O)c2ccc(Cl)cc2)C1c1ccc2c(c1)OCO2 (stereo unspecified)	.	-5.6	.
O=C1NC(=S)N/C1=C/c1ccc(-c2cccc(Cl)c2Cl)o1	.	13.4	.
Cc1ccc(C(=O)O)cc1N1C(=O)c2ccc(Oc3cccc([N+](=O)[O-])c3)cc2C1=O	.	3.0	.
Nc1c([N+](=O)[O-])cc(Cl)c2c1C(=O)c1ccccc1C2=O	.	5.4	.
Cc1ccc(C)c(-c2csc(NC(=O)c3cccs3)n2)c1	.	4.7	.
O=C(O)CCN1C(=O)/C(=C/c2ccc(-c3ccc([N+](=O)[O-])cc3)o2)SC1=S	.	4.8	.
CCOC(=O)c1ccc(NC(=O)CN(c2ccc(C)cc2)S(=O)(=O)c2ccc(OCC)cc2)cc1	.	-5.1	.
NC(=O)N=Nc1c(O)[nH]c2ccccc12	.	-5.7	.
C=CCN1C(=O)/C(=C\c2ccc(-c3ccc(C)cc3Br)o2)C(=O)NC1=S	.	102.1*	.
O=C(CC1S/C(=N\N=C\c2ccccc2)NC1=O)Nc1ccc(C(=O)O)cc1 (stereo unspecified)	.	103.7*	.
Cc1ccc(N2C(=O)c3ccccc3C2=O)cc1[N+](=O)[O-]	.	2.5	.
CC(C)(Oc1ccc(C2CCCCC2)cc1)C(=O)O	.	0.2	.

Source: PubChem
